Test results: ChEMBL document CHEMBL1123227, “Tricyclic epines. Novel (E)- and (Z)-11H-dibenz[b,e]azepines as potential central nervous system agents. Variation of the basic side chain” (1986)

Columns and labels:
Format in all cases: functional
Oryctolagus cuniculus = species: Oryctolagus cuniculus; test: Compound was tested for the muscle-relaxing activity in rabbits
Procedure, shortened: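 Muscle electrical activity during contraction was recorded and pulses were counted. A 5 s extension was repeated every 1 min. Once pulse counts were constant (control value), the substance was given iv, and post-dose pulses were related to that value. Four to six animals were used per dose. ED50 was the dose halving muscle activity from the initial value.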

Rattus norvegicus [1] = species: Rattus norvegicus; test: Compound was tested or the anti-tryptamine activity in rats
Procedure, shortened: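 Rats were challenged with tryptamine hydrochloride (16 mg/kg iv), with test substances given ip 30 min beforehand. Activity was scored as absence of clonic front paw movements over a 5 min observation after tryptamine. ED50 was the dose preventing the symptom in half the animals, determined by Probit analysis.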

Rattus norvegicus [2] = species: Rattus norvegicus; test: Compound was tested or the anti-tryptamine activity in rats relative with respect to clozapine.
Procedure, shortened: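 Rats dosed ip 30 min before tryptamine hydrochloride 16 mg/kg iv. Effect means front paw clonic movements absent over 5 min observation after tryptamine. ED50 is the dose preventing the symptom in half the animals (Probit analysis); relative activity referenced to clozapine.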

Mus musculus [3] = species: Mus musculus; test: Sedative activity relative with respect to clozapine.
Mus musculus [4] = species: Mus musculus; test: Anticholinergic activity relative with respect to clozapine.
Mus musculus [5] = species: Mus musculus; test: Anticholinergic activity in mice.
Procedure, shortened: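 Groups of 10 female NMRI mice received a lethal dose of physostigmine (0.825 mg/kg sc). Test substances were given orally 30 min before the physostigmine.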

Mus musculus [6] = species: Mus musculus; test: Sedative activity in mice
Rattus norvegicus [7] = species: Rattus norvegicus; test: Compound was tested for the apomorphine antagonistic activity in rats expressed as relative activity
Procedure, shortened: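 Female Sprague–Dawley rats, groups of four to six. Oral dosing 90 min before apomorphine 1.5 mg/kg sc. Jaw movements recorded via implanted electrodes (mandibulogram).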

Compound | ED50 (Oryctolagus cuniculus) [mg/kg] | ED50 (Rattus norvegicus [1]) [mg/kg] | Relative activity (Rattus norvegicus [2]) | Relative activity (Mus musculus [3]) | Relative activity (Mus musculus [4]) | ED50 (Mus musculus [5]) [mg/kg] | ED50 (Mus musculus [6]) [mg/kg] | Relative activity (Rattus norvegicus [7])
CN1CCN(C2=Nc3ccccc3C(=CC#N)c3ccccc32)CC1 | 0.059 | 30 | 0.17 |  |  |  |  | 
C[N+]1([O-])CCN(C2=Nc3ccccc3C(=CC#N)c3ccccc32)CC1 |  |  |  | 0.33 | 0.89 | 15.9 |  | 
CCN1CCN(C2=Nc3ccccc3C(=CC#N)c3ccccc32)CC1 | ~0.32 | 6.6 | 0.76 |  |  |  |  | 
Cc1ccc2c(c1)N=C(N1CCN(C)CC1)c1ccccc1C2=CC#N | 0.028 | 6 | 0.83 | 5.9 | 0.45 |  | 0.8 | 
CCN1CCCC1CNC1=Nc2ccccc2/C(=C/C#N)c2ccccc21 (configuration not stated) |  |  |  | 0.28 | <0.14 | > 100 | 17.2 | 
N#C/C=C1/c2ccccc2N=C(NCCN)c2ccccc21 |  |  |  | <0.04 | <0.14 | > 100 | > 100 | 
Cc1ccc2c(c1)/C(=C/C#N)c1ccccc1C(N1CCN(C)CC1)=N2 | ~0.1 | ~21 | 0.23 |  |  |  |  | 
CN1CCN(C2=Nc3ccccc3/C(=C/C#N)c3ccccc32)CC1 | 0.046 | 79 | 0.06 |  | 0.81 |  |  | 
N#C/C=C1/c2ccccc2N=C(N2CCN(CCO)CC2)c2ccccc21 |  |  |  | 0.32 | 0.21 | ~68.1 | 14.6 | 
CN1CCC(OC2=Nc3ccccc3/C(=C/C#N)c3ccccc32)CC1 |  |  |  | <0.22 | <0.66 | > 21.5 | > 21.5 | 
N#C/C=C1/c2ccccc2N=C(N2CCOC(CO)C2)c2ccccc21 (configuration not stated) |  |  |  | <0.1 | 0.3 | ~46.4 | > 46.4 | 
N#C/C=C1/c2ccccc2N=C(N2CCNCC2)c2ccccc21 |  |  |  | 0.15 | 0.66 | 21.3 | 30.6 | 
N#C/C=C1/c2ccccc2N=C(NCCN2CCOCC2)c2ccccc21 |  |  |  | 0.58 | <0.14 | > 100 | 8.12 | 
CN(C)CCN(C)C1=Nc2ccccc2/C(=C/C#N)c2ccccc21 |  |  |  | 0.32 | 0.45 | ~31.6 | ~14.7 | 
CN1CCCCC1COC1=Nc2ccccc2/C(=C/C#N)c2ccccc21 (configuration not stated) |  |  |  | 0.11 | 0.21 | ~68.1 | 43.6 | 
N#C/C=C1/c2ccccc2N=C(N2CCOCC2)c2ccccc21 |  |  |  | < 0.04 | <0.14 | > 100 | > 100 | 
CN1CCN(C2=Nc3ccc(Cl)cc3/C(=C/C#N)c3ccccc32)CC1 |  |  |  | 0.19 | 0.88 | 16.1 | 25.6 | 
N#C/C=C1/c2ccccc2N=C(N2CCC(O)CC2)c2ccccc21 |  |  |  | <0.1 | <0.14 | > 100 | > 46.4 | 
Cc1ccc2c(c1)N=C(N1CC[N+](C)([O-])CC1)c1ccccc1/C2=C/C#N |  |  |  | 1.78 | 0.45 | 31 | 2.66 | 
C[N+]1([O-])CCN(C2=Nc3ccccc3/C(=C/C#N)c3ccccc32)CC1 |  |  |  | 0.26 | 0.14 | ~100 |  | 
Cc1ccc2c(c1)N=C(N1CCN(CCN3CCOC3=O)CC1)c1ccccc1/C2=C\C#N |  |  |  | 0.5 | <0.3 | > 46.4 | 9.56 | 
CC1CCN(C2=Nc3ccccc3/C(=C/C#N)c3ccccc32)CC1 |  |  |  | 0.07 | <0.3 | > 46.4 | ~68.1 | 
CC1CN(C2=Nc3ccccc3/C(=C/C#N)c3ccccc32)CCN1C (configuration not stated) |  |  |  | 0.59 | 1.84 | 7.68 | 8.08 | 
CN1CCCN(C2=Nc3ccccc3/C(=C/C#N)c3ccccc32)CC1 |  |  |  | <0.22 | 2.57 | 5.49 | > 21.5 | 

Compound | ED50 (Oryctolagus cuniculus) [mg/kg] | ED50 (Rattus norvegicus [1]) [mg/kg] | Relative activity (Rattus norvegicus [2]) | Relative activity (Mus musculus [3]) | Relative activity (Mus musculus [4]) | ED50 (Mus musculus [5]) [mg/kg] | ED50 (Mus musculus [6]) [mg/kg] | Relative activity (Rattus norvegicus [7])
CN1CCCC(COC2=Nc3ccccc3/C(=C/C#N)c3ccccc32)C1 (configuration not stated) |  |  |  | <0.1 | 2.38 | 5.92 | > 46.4 | 
N#C/C=C1/c2ccccc2N=C(NCCN2CCCC2)c2ccccc21 |  |  |  | 0.96 | <0.14 | > 100 | 4.96 | 
CN1CCC(N(C)C2=Nc3ccccc3/C(=C/C#N)c3ccccc32)CC1 |  |  |  | 0.35 | 0.45 | ~31.6 | 13.4 | 
CCN1CCN(C2=Nc3ccccc3/C(=C\C#N)c3ccccc32)CC1 |  | > 100 | <0.05 |  |  |  |  | 
CN1CCN(CCNC2=Nc3ccccc3/C(=C/C#N)c3ccccc32)CC1 |  |  |  | 0.17 | <0.14 | > 100 | 27.7 | 
CCN(CC)CCNC1=Nc2ccccc2/C(=C/C#N)c2ccccc21 |  |  |  | 0.83 | <0.14 | > 100 | 5.72 | 
Cc1ccc2c(c1)N=C(N1CCN(C)CC1)c1ccccc1/C2=C/C#N | 0.25 | 51 | 0.1 |  |  |  | 33.6 | 
CN(C)CCCOC1=Nc2ccccc2/C(=C/C#N)c2ccccc21 |  |  |  | <0.04 | 0.59 | 24 | > 100 | 
CN1CCCC(CNC2=Nc3ccccc3/C(=C/C#N)c3ccccc32)C1 (configuration not stated) |  |  |  | <0.04 | 0.3 | ~46.4 | > 100 | 
CN1CCC(NC2=Nc3ccccc3/C(=C/C#N)c3ccccc32)CC1 |  |  |  | <0.04 | 0.21 | ~68.1 | > 100 | 
CC1CN(C)CCN1C1=Nc2ccccc2/C(=C/C#N)c2ccccc21 (configuration not stated) |  |  |  | 0.22 | 0.66 | ~21.5 | ~21.5 | 
C[N+]1([O-])CCN(C2=Nc3ccccc3/C(=C\C#N)c3ccccc32)CC1 |  |  |  | 0.04 | 1.61 | 8.75 |  | 
N#C/C=C1/c2ccccc2N=C(N2CCN(CCN3CCOC3=O)CC2)c2ccccc21 |  |  |  | 0.12 | 0.28 | 51 | 39.4 | 
N#C/C=C1/c2ccccc2N=C(N2CC[N+]([O-])(CCO)CC2)c2ccccc21 |  |  |  | 0.46 | 0.36 | 39 | 10.3 | 
N#C/C=C1/c2ccccc2N=C(NCCN2CCCCC2)c2ccccc21 |  |  |  |  | <1.41 | > 10 |  | 
CCN1CCN(C2=Nc3ccccc3/C(=C/C#N)c3ccccc32)CC1 |  |  |  | 1.7 | <0.66 | > 21.5 | 2.79 | 
C[N+]1([O-])CCCC(COC2=Nc3ccccc3/C(=C/C#N)c3ccccc32)C1 (configuration not stated) |  |  |  | <0.04 | <0.14 | > 100 | > 100 | 
CN(C)CCNC1=Nc2ccccc2/C(=C/C#N)c2ccccc21 |  |  |  | 0.31 | <0.14 | > 100 | 15.5 | 
Cc1ccc2c(c1)N=C(N1CCN(C)CC1)c1ccccc1/C2=C\C#N | 0.014 | 10 | 0.5 |  |  | ~100 |  | 
CN(C)CCCNC1=Nc2ccccc2/C(=C/C#N)c2ccccc21 |  |  |  | <0.1 | <0.3 | > 46.4 | > 46.4 | 
CN(C)CCOC1=Nc2ccccc2/C(=C/C#N)c2ccccc21 |  |  |  | 0.14 | 0.57 | 24.9 | 34.8 | 
N#C/C=C1/c2ccccc2N=C(N2CCC(O)(c3ccccc3)CC2)c2ccccc21 |  |  |  | <0.1 | <0.14 | > 100 | > 46.4 | 
CN1CCN(C2=Nc3ccccc3/C(=C\C#N)c3ccccc32)CC1 | ~1 | 32 | 0.16 | <0.2 | 3 |  |  | 
CN1CCN(C2=Nc3cc(Cl)ccc3Nc3ccccc32)CC1 [CLOZAPINE] | 0.028 | 5 | 1 | 1 | 1 |  |  | 1
